{"source": "paper PMC6245472", "about": "(Molecules, 2008)", "key": {"[1]": {"tested_on": "Plasmodium falciparum 3D7 strain (CQ-sensitive)", "assay": "P. falciparum in vitro parasite growth inhibition", "type": "cell-based", "summary_of_the_method": "(§1)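 Asynchronous culture (65–75% rings, 0.5% parasitemia, 2.5% hematocrit) in RPMI 1640/0.5% Albumax II/5 µM hypoxanthine. Triplicate 3-fold dilutions, 10.0–0.0412 µg/mL, DMSO ≤0.01% final. 37 °C, 5% CO2, 24 h, then [3H]hypoxanthine 0.2 µCi/well for a further 24 h. Plates frozen, harvested, scintillation-counted. IC50 curve-fitted, mean of independent experiments. SI = KB IC50 (72 h, Alamar Blue)/parasite IC50. RI from K1 and 3D7 IC50s.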"}, "[2]": {"tested_on": "Plasmodium falciparum K1 strain (CQ-resistant)", "assay": "P. falciparum in vitro parasite growth inhibition", "type": "cell-based", "conditions": "for RI (K1/3D7) Resistance Index: ratio of K1 and 3D7 IC50", "summary_of_the_method": "as §1"}}}
{"smiles": "CCN(CC)CCCC(C)Nc1ccnc2cc(Cl)ccc12", "note": "(stereo not drawn) [CQ, Chloroquine diphosphate]", "values": [{"measurement": "SI 3D7 Selectivity Index", "setting": "[1]; (KB IC50)/(3D7 IC50)", "value": 8150}, {"measurement": "IC50", "setting": "[1]; Plasmodium falciparum, 3D7, read-out: 3D7 IC50", "value": 13.5, "unit": "nM"}, {"measurement": "SI K1 Selectivity Index", "setting": "[2]; (KB IC50)/(K1 IC50)", "value": 161}, {"measurement": "IC50", "setting": "[2]; Plasmodium falciparum, K1, read-out: K1 IC50", "value": 682, "unit": "nM"}, {"measurement": "RI (K1/3D7) Resistance Index", "setting": "[2]", "value": 50.52}, {"measurement": "RI (K1/3D7) Resistance Index", "setting": "[2]; listed as chloroquine", "value": 50}]}
